From ChEMBL document CHEMBL3352816, “Synthesis and antiproliferative activity of imidazo[2,1-b][1,3,4]thiadiazole derivatives” (Bioorg Med Chem Lett, 2014) come the findings set out here.

Each structure is given as a SMILES string. Calls of active or inactive are those of the source. The rule behind the calls is not given here.

The subject of data set [1] is REH. The experiment in a line: Induction of apoptosis in human REH cells assessed as induction of ROS production at 10 uM after 10 mins by flow cytometric analysis (reference value: 0.33 %). The data set is classed as functional.
Data set [2] deals with REH. In words: Induction of apoptosis in human REH cells assessed as PARP cleavage after 48 hrs by Western blot analysis. It counts as functional, cell-based. The procedure, abridged: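 Reh cell lysates were prepared after 48 h treatment at 500 nM and 1 µM, with DMSO-treated cells as control. Western blotting used primary antibodies against KU70, PARP1, caspase 3, BID, caspase 9, FAS and caspase 8, with tubulin also probed.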

A short description of data set [3]: Growth inhibition of human Leukemia cells. The data set is classed as functional. As to conditions: Leukemia cell.
A short description of data set [4]: Growth inhibition of human Colon cancer cells. As to conditions: Cancer cell lines. It counts as functional.
Data set [5] can be described thus: Growth inhibition of human CNS cancer cells. The data set is classed as functional. As to conditions: Cancer cell lines.
A short description of data set [6]: Growth inhibition of human Ovarian cancer cells. It counts as functional. Particulars: Cancer cell lines.
The nature of data set [7]: Growth inhibition of human Renal cancer cells. It counts as functional. Particulars: Cancer cell lines.
Data set [8] relates to REH. The experiment in a line: Cytotoxicity against human REH cells assessed as reduction in cell viability at 0.1 to 10 uM by trypan blue exclusion assay. The data set is classed as functional, cell-based. Particulars: TDE = time-dependent effect. The essentials:
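Reh, K562 and Nalm6 leukemic cells were treated with 10, 50, 100 and 250 µM or with 0.1, 0.5, 1, 5 and 10 µM (compounds dissolved in DMSO). Viability was scored by trypan blue after 24, 48 and 72 h. DMSO-treated cells served as vehicle control.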

Data set [9] relates to REH. In words: Cytotoxicity against human REH cells assessed as reduction in cell viability at 5 to 10 uM after 48 to 72 hrs by MTT assay. The data set is classed as functional, cell-based. The essentials: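 MTT viability read-out in leukemic cells treated with 10, 50, 100 and 250 µM or with 0.1, 0.5, 1, 5 and 10 µM. Cells harvested after 48 and 72 h. Compounds dissolved in DMSO.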

Data set [10] deals with REH. The experiment in a line: Cytotoxicity against human REH cells assessed as induction of cell death at 3 uM after 24 to 72 hrs by live-dead cell assay. It counts as functional, cell-based. Particulars: in the assay text read “24 to 48 hrs” for “24 to 72 hrs”. The essentials: (§1)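 Reh leukemic and 293T human kidney epithelial cells were treated at 3 µM and compared by live-dead cell assay at 24 and 48 h.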

Data set [11] deals with HEK293. In words: Cytotoxicity against HEK293 cells assessed as induction of cell death at 3 uM after 24 to 72 hrs by live-dead cell assay. Particulars: human, hek293, 3 µM; in the assay text read “24 to 48 hrs” for “24 to 72 hrs”. It counts as cell-based. The essentials:
as §1

The test system of data set [12] is HEK293. The experiment in a line: Cytotoxicity against HEK293 cells assessed as reduction in cell viability at 3 uM after 24 to 72 hrs by trypan blue exclusion assay. It counts as cell-based. As to conditions: human, hek293, 3 µM.
Data set [13] concerns REH. The experiment in a line: Cell cycle arrest in human REH cells assessed as reduction of cells in G1 phase after 48 hrs using propidium iodide by FACS analysis. The data set is classed as functional, cell-based. The essentials: (§2)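 Reh and Nalm6 cells exposed 48 h to 0.1, 0.5, 1 and 5 µM, harvested, stained with propidium iodide and analysed by flow cytometry. Gated fractions were sub G1, G1, S and G2. DMSO-treated cells served as vehicle control. Three independent experiments for Reh and two for Nalm6.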
(In general: Flow cytometry measures light scatter and fluorescence of single cells or particles in a stream.)

A short description of data set [14]: Cell cycle arrest in human NALM6 cells assessed as reduction of cells in S phase after 48 hrs using propidium iodide by FACS analysis. It counts as functional, cell-based. As to conditions: NALM-6. The procedure, abridged:
as §2

As a reminder, the GI50 is the concentration that inhibits growth by half. Low readings indicate greater sensitivity of the cells, high ones lower sensitivity of the cells. As a reminder, the TGI is the concentration giving total growth inhibition. Read a high TGI as lower sensitivity of the cells. One may read the LC50 as the concentration that kills 50% of the test population. For `O=Cc1c(-c2ccc(Br)cc2)nc2sc(Cc3ccccc3)nn12`, the Activity with REH [1] was 0.41%; with REH [2] it was “Dose-dependent effect”; with REH [8], “tde”; in the data set with HEK293 [11], “Non-toxic”; in the data set with HEK293 [12], “Non-toxic”; in the data set on REH [13], “Dose-dependent effect”. In addition, the Activity entry in data set [14] is “Dose-dependent effect”. Further, the GI50 in [3] turned out to be 1.41 µM; in data set [4], 2.2 µM; in data set [5], 2.2 µM; in data set [6] it was 4.2 µM; in [7], 3.2 µM. The TGI turned out to be 13.5 µM in data set [3]; 10 µM in data set [4]; 7.4 µM in [5]; 41.7 µM in data set [6]; 20 µM in data set [7]. The CC50 in data set [4] (read-out: LC50 (the source's name)) came to 81.3 µM. Moreover, the LC50 in data set [5] is 64.6 µM; in [7], 93.3 µM. Also, the result with REH [9] and in the data set with REH [10] was Active.
